Columns and labels:
[1] = target: Centromere-associated protein E (Homo sapiens, UniProt Q02224, I182L/K184T/T183A); assay: Binding affinity to human CENP-E I182L/T183A/K184T mutant assessed as inhibition constant
[2] = tested on: A549; assay: Anticancer activity against human A549 cells assessed as cell growth inhibition measured after 72 hrs by DAPI staining based analysis; format: functional
Outline: (§1)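 Cells were seeded and, after 24 h, DNA content was read as T0. Cells were then exposed to varying drug concentrations for a further 72 h (T72). Fixed cells were DAPI-stained and DNA content measured by automated imaging. T72 values were normalized to T0. GI50 is the concentration giving 50% growth inhibition between T0 and Ymax, obtained by curve fitting.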

[3] = tested on: AN3-CA; assay: Anticancer activity against human AN3-CA cells assessed as cell growth inhibition measured after 72 hrs by DAPI staining based analysis; format: functional; outline: as §1
[4] = tested on: BV-173; assay: Anticancer activity against human BV-173 cells assessed as cell growth inhibition measured after 72 hrs by DAPI staining based analysis; format: functional
Outline: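 Cells were seeded, and DNA content at 24 h after seeding (T0) was read by imaging of fixed, DAPI-stained cells. Cells were then exposed to a range of drug concentrations for a further 72 h (T72) and DNA content was read again. T72 values were normalized to T0, and GI50 was taken from curve fits as the concentration giving 50% growth inhibition relative to T0 and Ymax.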

[5] = tested on: Detroit 562; assay: Anticancer activity against human Detroit 562 cells assessed as cell growth inhibition measured after 72 hrs by DAPI staining based analysis; format: functional
Outline: (§2)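 Cells seeded, DAPI-stained DNA content of fixed cells read by imaging 24 h after seeding (T0), and again after a further 72 h exposure to a range of drug concentrations (T72). T72 values were normalized to T0. Curve fits gave the concentration producing 50% growth inhibition relative to T0 and Ymax (GI50).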

[6] = tested on: HCC1143; assay: Anticancer activity against human HCC1143 cells assessed as cell growth inhibition measured after 72 hrs by DAPI staining based analysis; format: functional; outline: as §2
[7] = tested on: HCT-8; assay: Anticancer activity against human HCT-8 cells assessed as cell growth inhibition measured after 72 hrs by DAPI staining based analysis; format: functional
[8] = tested on: MDA-MB-231; assay: Anticancer activity against human MDA-MB-231 cells assessed as cell growth inhibition measured after 72 hrs by DAPI staining based analysis; format: functional
[9] = Anticancer activity against human MJ cells assessed as cell growth inhibition measured after 72 hrs by DAPI staining based analysis; format: functional
[10] = tested on: NCI-H2122; assay: Anticancer activity against human NCI-H2122 cells assessed as cell growth inhibition measured after 72 hrs by DAPI staining based analysis; format: functional
[11] = tested on: NCI-H2171; assay: Anticancer activity against human NCI-H2171 cells assessed as cell growth inhibition measured after 72 hrs by DAPI staining based analysis; format: functional
[12] = tested on: OV-90; assay: Anticancer activity against human OV-90 cells assessed as cell growth inhibition measured after 72 hrs by DAPI staining based analysis; format: functional
[13] = tested on: OVCAR-5; assay: Anticancer activity against human OVCAR-5 cells assessed as cell growth inhibition measured after 72 hrs by DAPI staining based analysis; format: functional
[14] = tested on: SCaBER; assay: Anticancer activity against human SCaBER cells assessed as cell growth inhibition measured after 72 hrs by DAPI staining based analysis; format: functional
[15] = tested on: SCC-25; assay: Anticancer activity against human SCC-25 cells assessed as cell growth inhibition measured after 72 hrs by DAPI staining based analysis; format: functional
[16] = tested on: SW-620; assay: Anticancer activity against human SW620 cells assessed as cell growth inhibition measured after 72 hrs by DAPI staining based analysis; format: functional
[17] = tested on: T84; assay: Anticancer activity against human T84 cells assessed as cell growth inhibition measured after 72 hrs by DAPI staining based analysis; format: functional
[18] = Anticancer activity against human TE 381.T cells assessed as cell growth inhibition measured after 72 hrs by DAPI staining based analysis; format: functional
[19] = tested on: AGS; assay: Anticancer activity against human AGS cells assessed as cell doubling measured for 72 hrs by DAPI staining based analysis; format: functional
[20] = tested on: BT-20; assay: Anticancer activity against human BT-20 cells assessed as cell doubling measured for 72 hrs by DAPI staining based analysis; format: functional
[21] = Anticancer activity against human C32TG cells assessed as cell doubling measured for 72 hrs by DAPI staining based analysis; format: functional
[22] = tested on: EFM-19; assay: Anticancer activity against human EFM-19 cells assessed as cell doubling measured for 72 hrs by DAPI staining based analysis; format: functional
[23] = tested on: HEC-1-A; assay: Anticancer activity against human HEC-1-A cells assessed as cell doubling measured for 72 hrs by DAPI staining based analysis; format: functional
[24] = tested on: HEC-1B cell line; assay: Anticancer activity against human HEC-1B cells assessed as cell doubling measured for 72 hrs by DAPI staining based analysis; format: functional
[25] = tested on: MC-CAR; assay: Anticancer activity against human MC-CAR cells assessed as cell doubling measured for 72 hrs by DAPI staining based analysis; format: functional
[26] = tested on: MDA-MB-453; assay: Anticancer activity against human MDA-MB-453 cells assessed as cell doubling measured for 72 hrs by DAPI staining based analysis; format: functional
[27] = tested on: NCI-H187; assay: Anticancer activity against human NCI-H187 cells assessed as cell doubling measured for 72 hrs by DAPI staining based analysis; format: functional
[28] = tested on: NCI-N87; assay: Anticancer activity against human NCI-N87 cells assessed as cell doubling measured for 72 hrs by DAPI staining based analysis; format: functional
[29] = Anticancer activity against human RDES cells assessed as cell doubling measured for 72 hrs by DAPI staining based analysis; format: functional, RD-ES
[30] = tested on: RPMI-8226; assay: Anticancer activity against human RPMI-8226 cells assessed as cell doubling measured for 72 hrs by DAPI staining based analysis; format: functional
[31] = tested on: SCaBER; assay: Anticancer activity against human SCaBER cells assessed as cell doubling measured for 72 hrs by DAPI staining based analysis; format: functional
[32] = Anticancer activity against human SKO-007 cells assessed as cell doubling measured for 72 hrs by DAPI staining based analysis; format: functional
[33] = tested on: SNU1; assay: Anticancer activity against human SNU1 cells assessed as cell doubling measured for 72 hrs by DAPI staining based analysis; format: functional
[34] = tested on: SNU-423; assay: Anticancer activity against human SNU-423 cells assessed as cell doubling measured for 72 hrs by DAPI staining based analysis; format: functional
[35] = tested on: SW1463; assay: Anticancer activity against human SW1463 cells assessed as cell doubling measured for 72 hrs by DAPI staining based analysis; format: functional
[36] = tested on: SW-403; assay: Anticancer activity against human SW403 cells assessed as cell doubling measured for 72 hrs by DAPI staining based analysis; format: functional
[37] = tested on: Y79; assay: Anticancer activity against human Y79 cells assessed as cell doubling measured for 72 hrs by DAPI staining based analysis; format: functional
[38] = tested on: A549; assay: Antitumor activity against human A549 cells in xenograft model assessed as tumor growth delay at 62.5 mg/kg relative to control; format: functional
[39] = tested on: MX1; assay: Antitumor activity against human MX1 cells in xenograft model assessed as tumor growth delay at 125 mg/kg relative to control; format: functional
[40] = tested on: MCF7; assay: Antitumor activity against human MCF7 cells in xenograft model assessed as tumor growth delay at 62.5 mg/kg relative to control; format: functional

Sequence of Centromere-associated protein E (Q02224 whole entry I182L/T183A/K184T): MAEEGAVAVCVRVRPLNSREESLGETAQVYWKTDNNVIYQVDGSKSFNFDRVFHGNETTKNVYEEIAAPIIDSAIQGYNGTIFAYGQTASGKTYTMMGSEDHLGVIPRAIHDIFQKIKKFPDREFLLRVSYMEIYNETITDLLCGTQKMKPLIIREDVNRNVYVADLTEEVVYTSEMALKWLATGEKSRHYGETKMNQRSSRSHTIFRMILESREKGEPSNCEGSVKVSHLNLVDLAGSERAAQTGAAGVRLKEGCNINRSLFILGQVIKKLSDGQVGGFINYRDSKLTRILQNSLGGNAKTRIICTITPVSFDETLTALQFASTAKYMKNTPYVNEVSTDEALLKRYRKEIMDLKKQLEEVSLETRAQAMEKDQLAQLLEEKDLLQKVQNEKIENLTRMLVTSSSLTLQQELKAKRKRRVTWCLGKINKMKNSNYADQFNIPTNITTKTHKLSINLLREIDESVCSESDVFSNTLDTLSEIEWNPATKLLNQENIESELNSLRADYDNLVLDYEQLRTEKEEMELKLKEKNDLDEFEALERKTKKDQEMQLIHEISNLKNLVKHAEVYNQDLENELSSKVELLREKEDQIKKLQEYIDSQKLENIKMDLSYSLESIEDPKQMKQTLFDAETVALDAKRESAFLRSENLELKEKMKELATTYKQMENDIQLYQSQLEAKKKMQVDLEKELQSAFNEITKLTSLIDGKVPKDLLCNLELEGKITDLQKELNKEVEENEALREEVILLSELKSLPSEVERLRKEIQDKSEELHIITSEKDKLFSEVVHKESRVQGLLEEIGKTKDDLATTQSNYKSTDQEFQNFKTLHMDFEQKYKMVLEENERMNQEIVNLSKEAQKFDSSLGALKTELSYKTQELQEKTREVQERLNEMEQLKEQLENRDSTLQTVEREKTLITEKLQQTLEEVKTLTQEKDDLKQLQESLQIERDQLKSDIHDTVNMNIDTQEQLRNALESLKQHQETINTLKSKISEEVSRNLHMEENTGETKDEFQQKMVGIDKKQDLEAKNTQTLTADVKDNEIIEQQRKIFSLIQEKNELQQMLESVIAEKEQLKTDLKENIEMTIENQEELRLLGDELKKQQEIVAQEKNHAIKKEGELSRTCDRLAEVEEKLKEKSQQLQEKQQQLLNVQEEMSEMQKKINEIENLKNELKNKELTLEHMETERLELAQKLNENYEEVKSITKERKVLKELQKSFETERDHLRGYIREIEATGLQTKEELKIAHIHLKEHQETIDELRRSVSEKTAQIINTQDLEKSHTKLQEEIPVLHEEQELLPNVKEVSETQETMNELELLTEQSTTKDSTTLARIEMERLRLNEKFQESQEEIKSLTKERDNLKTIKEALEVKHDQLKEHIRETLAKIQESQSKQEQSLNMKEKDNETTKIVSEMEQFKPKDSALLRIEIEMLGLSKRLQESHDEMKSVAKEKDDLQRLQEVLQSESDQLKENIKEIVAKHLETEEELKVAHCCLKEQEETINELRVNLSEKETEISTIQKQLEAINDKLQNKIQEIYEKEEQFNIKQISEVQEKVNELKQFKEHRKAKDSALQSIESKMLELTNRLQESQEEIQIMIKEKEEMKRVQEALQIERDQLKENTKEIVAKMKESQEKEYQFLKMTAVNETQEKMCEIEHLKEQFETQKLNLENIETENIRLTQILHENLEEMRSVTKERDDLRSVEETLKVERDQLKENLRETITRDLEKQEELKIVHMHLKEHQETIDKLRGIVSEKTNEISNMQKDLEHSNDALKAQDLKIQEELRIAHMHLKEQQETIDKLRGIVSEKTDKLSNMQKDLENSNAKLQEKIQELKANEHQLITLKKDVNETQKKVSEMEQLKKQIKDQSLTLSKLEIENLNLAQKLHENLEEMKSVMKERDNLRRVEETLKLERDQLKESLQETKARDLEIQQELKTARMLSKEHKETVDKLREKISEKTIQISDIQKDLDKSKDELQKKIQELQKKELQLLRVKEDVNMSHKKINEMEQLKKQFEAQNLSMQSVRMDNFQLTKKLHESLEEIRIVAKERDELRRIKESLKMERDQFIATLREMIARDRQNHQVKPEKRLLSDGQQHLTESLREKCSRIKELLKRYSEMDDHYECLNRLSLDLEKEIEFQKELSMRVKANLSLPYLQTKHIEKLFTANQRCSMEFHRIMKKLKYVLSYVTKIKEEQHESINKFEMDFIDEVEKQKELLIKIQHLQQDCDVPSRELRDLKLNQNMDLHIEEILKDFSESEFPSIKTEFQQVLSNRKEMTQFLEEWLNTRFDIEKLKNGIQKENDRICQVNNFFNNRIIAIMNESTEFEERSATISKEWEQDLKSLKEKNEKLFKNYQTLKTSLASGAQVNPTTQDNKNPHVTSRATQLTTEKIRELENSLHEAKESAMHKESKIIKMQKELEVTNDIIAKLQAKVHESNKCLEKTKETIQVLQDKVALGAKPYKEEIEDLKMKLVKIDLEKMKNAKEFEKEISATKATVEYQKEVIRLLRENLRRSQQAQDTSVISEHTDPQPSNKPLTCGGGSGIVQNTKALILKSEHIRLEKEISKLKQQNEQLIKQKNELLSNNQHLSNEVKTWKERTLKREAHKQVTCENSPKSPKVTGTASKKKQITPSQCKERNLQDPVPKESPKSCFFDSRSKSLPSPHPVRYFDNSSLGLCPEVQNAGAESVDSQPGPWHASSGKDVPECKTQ

Q: Which results are given for `CC(C)Oc1ccc(C(=O)N[C@H](CNC(=O)CN(C)C)Cc2ccc(-c3cn4cccc([C@H](C)O)c4n3)cc2)cc1Cl` [GSK-923295A]?
A: Ki [1]: 64 nM; GI50 [2]: 21 nM; GI50 [3]: 23 nM; GI50 [4]: 56 nM; GI50 [5]: 35 nM; GI50 [6]: 27 nM; GI50 [7]: 35 nM; GI50 [8]: 5020 nM; GI50 [9]: 50 nM; GI50 [10]: 29 nM; GI50 [11]: 24 nM; GI50 [12]: 61 nM; GI50 [13]: 34 nM; GI50 [14]: 54 nM; GI50 [15]: 23 nM; GI50 [16]: 47 nM; GI50 [17]: 75 nM; GI50 [18]: 27 nM; Activity [19]: 2.95; Activity [20]: 4.17; Activity [21]: 1.21; Activity [22]: 1.43; Activity [23]: 2.67; Activity [24]: 2.04; Activity [25]: 2.03; Activity [26]: 2.26; Activity [27]: 2.08; Activity [28]: 2.53; Activity [29]: 1.32; Activity [30]: 1.96; Activity [31]: 2.86; Activity [32]: 1.01; Activity [33]: 2.64; Activity [34]: 1.44; Activity [35]: 1.22; Activity [36]: 1.12; Activity [37]: 4.11; Activity [38]: 11%; Activity [39]: 26%; Activity [40]: 20%
